Measured values pooled from the literature.
RPS6KA1: Ribosomal protein S6 kinase alpha-1 (RPS6KA1, Homo sapiens, UniProt Q15418)
RPS6KA1 C-terminal kinase domain: Ribosomal protein S6 kinase alpha-1, C-terminal kinase domain (RPS6KA1, Homo sapiens, UniProt Q15418)

| SMILES | target | effect on | action | technique | tested at | quantity | result |
| --- | --- | --- | --- | --- | --- | --- | --- |
| C#Cc1n[nH]c2c(-c3cn([C@@H](C)c4ccccn4)c(=O)[nH]c3=O)cc(F)cc12 | RPS6KA1 | enzyme activity | inhibitor |  | 0.1 µM | inhibition | 7.4% |
| O=c1[nH]c2ccccc2n1C1CCN(Cc2ccc(-c3[nH]c4cc5ncnc5cc4nc3-c3ccccc3)cc2)CC1 | RPS6KA1 | cell-free assay |  |  | 0.5 µM | remaining signal | 101% |
| Cc1nn(C)cc1-c1nc2c(N3CCN(Cc4ccc(Cl)cc4)CC3)c(Cl)cnc2[nH]1 | Ribosomal protein S6 kinase alpha-1, N-terminal kinase domain (RPS6KA1, Homo sapiens, UniProt Q15418) | binding |  | competition with immobilised ligand | 1 µM | remaining binding | 100% |
| Cn1cncc1[C@@](O)(COc1ccc(C#N)cc1-c1ccc(OC(F)(F)F)cc1)c1ccc(C#N)cc1 | RPS6KA1 C-terminal kinase domain | cell-free assay |  | competition with immobilised ligand | 1 µM | remaining binding | 100% |
| C#Cc1n[nH]c2c(-c3cn([C@@H](C)c4ccccc4)c(=O)[nH]c3=O)cc(F)cc12 | RPS6KA1 | enzyme activity | inhibitor |  | 0.1 µM | inhibition | 6.2% |
| Cn1cc(-c2cc(F)cc(N3CCn4c(cc5c4CCCC5)C3=O)c2CO)cc(Nc2ccc(N3CCN(C4COC4)CC3)cn2)c1=O | RPS6KA1 | enzyme activity | inhibitor |  | 0.1 µM | inhibition | 0% |
| N#CC1(c2ccccn2)CCN(Cc2cc(C(=O)O)c(=O)n3ccccc23)CC1 | RPS6KA1 C-terminal kinase domain | cell-free assay |  | competition with immobilised ligand | 1 µM | remaining binding | 100% |
| Cn1cc(-c2cccc(N3CCc4c(sc5c4CC(C)(C)C5)C3=O)c2CO)cc(Nc2ccncn2)c1=O | RPS6KA1 | enzyme activity | inhibitor |  | 1 µM | inhibition | -1% |
| CC(C)(C)c1cc(C=C(C#N)C#N)cc(Br)c1O | RPS6KA1 | enzyme activity | inhibitor |  | 0.5 µM | remaining activity | 104% |
| Nc1ncc(-c2nc(N3CCOCC3)nc(N3CCOCC3)n2)c(C(F)F)n1 | RPS6KA1 C-terminal kinase domain | binding |  | competition with immobilised ligand | 10 µM | remaining binding | 88% |
